According to ChEMBL document CHEMBL1250524, “Novel imidazoline compounds as partial or full agonists of D2-like dopamine receptors inspired by I2-imidazoline binding sites ligand 2-BFI” (Bioorg Med Chem, 2010):

Legend:
[1] = Displacement of [3H]YM-09-151-2 from D2-like receptor in pig striatal membrane; assay type: cell membranes, Sus scrofa, Striatum
How it was run: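 Pig striatal membranes (about 200 µg protein) in Tris–HCl pH 7.4 with protease inhibitors, incubated to equilibrium (60 min, 30 °C) with 0.3 nM [3H]YM-09-151-2 and at least six compound concentrations. Nonspecific binding defined with 2.5 mM dopamine. Filtration, scintillation counting. IC50 converted to Ki by Cheng–Prusoff; 3–5 experiments in triplicate. Radioligand Kd 0.40 nM.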

[2] = Displacement of [3H]2BFI from I2 imidazoline binding site in rat brain membrane; assay type: cell membranes
How it was run: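 Rat whole-brain membranes (about 300 µg protein) incubated to equilibrium (30 min, room temperature) with 1 nM [3H]2-BFI and increasing compound concentrations in 50 mM Tris–HCl, 1 mM MgCl2, pH 7.4. Nonspecific binding defined with 10 µM BU224. Filtration, scintillation counting. At least six concentrations; IC50 converted to Ki by Cheng–Prusoff; 3–5 experiments in triplicate.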

[3] = target: T1, Adrenergic receptor alpha-2 (Rattus norvegicus, UniProt P22086+P19328+P22909); assay: Displacement of [3H]RX821002 from alpha2 adrenergic receptor in rat brain membrane; assay type: cell membranes
T1 sequence (P22086 whole entry): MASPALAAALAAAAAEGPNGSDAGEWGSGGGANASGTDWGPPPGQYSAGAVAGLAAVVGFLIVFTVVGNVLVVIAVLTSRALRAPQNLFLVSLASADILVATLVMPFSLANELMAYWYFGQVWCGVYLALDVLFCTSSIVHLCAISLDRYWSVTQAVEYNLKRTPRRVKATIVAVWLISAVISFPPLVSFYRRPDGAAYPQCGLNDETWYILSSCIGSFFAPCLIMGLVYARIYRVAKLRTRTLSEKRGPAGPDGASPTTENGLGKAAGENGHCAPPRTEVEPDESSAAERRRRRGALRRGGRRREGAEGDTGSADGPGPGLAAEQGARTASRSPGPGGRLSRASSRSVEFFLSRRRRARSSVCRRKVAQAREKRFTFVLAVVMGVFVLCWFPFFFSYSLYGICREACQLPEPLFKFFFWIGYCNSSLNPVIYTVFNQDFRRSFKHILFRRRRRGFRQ
T1 sequence (P19328 whole entry): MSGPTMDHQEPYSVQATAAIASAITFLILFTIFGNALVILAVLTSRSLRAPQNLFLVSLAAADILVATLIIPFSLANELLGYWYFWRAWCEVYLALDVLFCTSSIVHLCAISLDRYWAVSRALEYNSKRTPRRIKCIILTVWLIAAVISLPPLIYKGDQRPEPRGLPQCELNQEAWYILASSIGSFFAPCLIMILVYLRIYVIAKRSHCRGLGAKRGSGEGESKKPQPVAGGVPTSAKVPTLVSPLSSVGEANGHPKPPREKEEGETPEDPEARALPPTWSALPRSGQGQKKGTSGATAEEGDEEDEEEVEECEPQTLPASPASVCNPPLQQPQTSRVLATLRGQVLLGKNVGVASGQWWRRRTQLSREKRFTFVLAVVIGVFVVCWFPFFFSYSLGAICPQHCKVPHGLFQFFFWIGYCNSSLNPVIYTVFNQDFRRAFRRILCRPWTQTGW
T1 sequence (P22909 whole entry): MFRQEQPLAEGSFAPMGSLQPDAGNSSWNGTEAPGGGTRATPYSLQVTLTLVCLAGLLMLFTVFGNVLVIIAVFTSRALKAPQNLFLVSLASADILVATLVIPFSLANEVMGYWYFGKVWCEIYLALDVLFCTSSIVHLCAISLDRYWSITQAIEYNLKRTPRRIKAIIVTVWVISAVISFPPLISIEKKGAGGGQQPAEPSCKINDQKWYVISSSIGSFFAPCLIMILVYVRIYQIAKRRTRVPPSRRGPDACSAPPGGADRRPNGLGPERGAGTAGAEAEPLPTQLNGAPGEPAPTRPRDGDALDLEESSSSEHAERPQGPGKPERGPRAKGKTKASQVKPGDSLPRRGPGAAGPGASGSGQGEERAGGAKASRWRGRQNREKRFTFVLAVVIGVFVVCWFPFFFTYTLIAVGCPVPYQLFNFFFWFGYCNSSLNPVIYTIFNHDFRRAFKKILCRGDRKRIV

[4] = Agonist activity at D2-like receptor in pig striatal membrane assessed as [35S]GTPgammaS binding; assay type: functional, cell membranes, Sus scrofa, Striatum
How it was run: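 Porcine striatal membranes incubated 60 min at 30 °C in 50 mM Tris–HCl pH 7.4 with GDP, 5 mM MgCl2, 0.1 mM EDTA, 0.2 mM EGTA, 0.2 mM DTT, 150 mM NaCl, 0.2 nM [35S]GTPγS and six compound concentrations. Nonspecific binding defined with unlabeled GTPγS. Filtration, scintillation counting. EC50 by nonlinear regression, three independent experiments. Intrinsic activity set relative to dopamine %Emax = 1.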

[5] = Displacement of [3H]SCH23390 from dopamine D1-like receptor pig striatal membrane
Rattus norvegicus [6] = assay: Anxiolytic-like activity in Wistar rat assessed as rearing activity at 0.0149 uM/kg, icv by open field test; assay type: functional
How it was run: (§1)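 Male Wistar rats (200–225 g, 8 per group) given ip zolazepam/tiletamine anaesthesia before a cannula was implanted in the right lateral ventricle. Compound given icv at 0.0149 µM/kg; controls received physiological solution. Open field with two photocell rows: lower-row breaks counted as ambulatory episodes, upper-row breaks as rearing. Read-out is the % of episodes in the central area, mean ± SE.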

Rattus norvegicus [7] = assay: Anxiolytic-like activity in Wistar rat assessed as ambulatory activity at 0.0149 uM/kg, icv by open field test; assay type: functional; how it was run: as §1

| Ki [1] [µM] | Ki [2] [µM] | Ki [3] [µM] | EC50 [4] [µM] | Kd [5] [µM] | Structure (SMILES) | Activity (Rattus norvegicus [6]) [%] | Activity (Rattus norvegicus [7]) [%] |
| --- | --- | --- | --- | --- | --- | --- | --- |
| > 100 | > 100 | 25.5 | – | – | CCN1CCN=C1c1cc2cc(O)ccc2o1 | – | – |
| > 100 | – | – | – | – | CN1CCN=C1c1cc2cc(O)ccc2o1 | – | – |
| 3.9 | – | – | 4.8 | 0.00133 | NCCc1ccc(O)c(O)c1 [DOPAMINE] | – | – |
| > 100 | 0.0881 | 2.95 | – | – | Oc1ccc2oc(C3=NCCN3)cc2c1 | – | – |
| 13.8 | 2.1 | 1.92 | 13.3 | – | CCCN1CCN=C1c1cc2ccc(O)cc2o1 | – | – |
| 15.8 | 0.7 | 3.64 | – | – | CCCN1CCN=C1c1cc2cc(O)ccc2o1 | – | – |
| – | – | – | – | – | N[C@@H](Cc1ccc(O)c(O)c1)C(=O)O [LEVODOPA] | 2 | 5.7 |
| 14.5 | 0.076 | 11 | 5.7 | – | Oc1ccc2cc(C3=NCCN3)oc2c1 | – | – |
| 47 | 0.0034 | – | 37.7 | – | c1ccc2oc(C3=NCCN3)cc2c1 | – | – |
| > 100 | 28 | 10.16 | – | – | CCCN1CCN=C1c1cc2cc(O)c(O)cc2o1 | – | – |
| > 100 | 5.69 | 24.21 | – | – | Oc1cc2cc(C3=NCCN3)oc2cc1O | – | – |
| 5.66 | 5.78 | 2.08 | 5.8 | – | Oc1ccc2cc(C3=NCCN3Cc3ccccc3)oc2c1 | 2 | 6.3 |
| 18.5 | 10.4 | 4.43 | 11.9 | – | Oc1cc2cc(C3=NCCN3Cc3ccccc3)oc2cc1O | – | – |
| 5 | 1.1 | 4.39 | 6.3 | – | Oc1ccc2oc(C3=NCCN3Cc3ccccc3)cc2c1 | – | – |
